Peptide text beside a SMILES is read from it.
Tests used:
[1] = molecular target: T1, Solute carrier family 15 member 2 (Rattus norvegicus, UniProt Q63424); assay: TP_TRANSPORTER: inhibition of Gly-Sar uptake in PEPT2-expressing LLC-PK1 cells; type: functional, cell-based
T1 sequence (Q63424 whole entry): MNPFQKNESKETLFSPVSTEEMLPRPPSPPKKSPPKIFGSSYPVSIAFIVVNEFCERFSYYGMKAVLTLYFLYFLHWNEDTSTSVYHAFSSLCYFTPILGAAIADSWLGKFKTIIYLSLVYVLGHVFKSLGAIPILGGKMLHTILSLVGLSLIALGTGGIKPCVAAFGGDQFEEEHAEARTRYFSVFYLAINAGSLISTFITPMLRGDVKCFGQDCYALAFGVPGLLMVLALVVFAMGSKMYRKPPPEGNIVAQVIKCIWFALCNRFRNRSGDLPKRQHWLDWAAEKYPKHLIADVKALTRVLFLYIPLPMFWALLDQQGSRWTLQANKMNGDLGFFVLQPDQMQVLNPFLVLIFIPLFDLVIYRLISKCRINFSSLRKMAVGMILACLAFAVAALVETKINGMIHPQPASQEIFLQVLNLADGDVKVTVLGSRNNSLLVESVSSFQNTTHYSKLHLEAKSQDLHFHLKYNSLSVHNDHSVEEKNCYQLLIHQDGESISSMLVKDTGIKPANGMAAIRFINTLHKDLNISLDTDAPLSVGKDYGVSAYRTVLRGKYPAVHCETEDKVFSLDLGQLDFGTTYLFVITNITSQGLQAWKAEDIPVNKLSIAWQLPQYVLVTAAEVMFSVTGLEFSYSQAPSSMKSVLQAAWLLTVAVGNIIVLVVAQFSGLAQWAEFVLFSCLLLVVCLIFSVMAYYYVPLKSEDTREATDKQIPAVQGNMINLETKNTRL
Method in brief: (§1)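 LLC-PK1 cells stably carrying rat PEPT2 cDNA, grown 6 days in DMEM with 10% FBS. Monolayers were incubated 15 min at 37°C with [14C]glycylsarcosine (20 µM, pH 6.0) alone or with inhibitor, mostly 1–10000 µM. Uptake was normalized to Bradford protein, with control as 100%. IC50 came from nonlinear regression and Ki from Cheng–Prusoff. Two monolayers per concentration, four for control.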

[2] = molecular target: T2, Solute carrier family 15 member 1 (Rattus norvegicus, UniProt P51574); assay: TP_TRANSPORTER: inhibition of Gly-Sar uptake in PEPT1-expressing LLC-PK1 cells; type: functional, cell-based
T2 sequence (P51574 whole entry): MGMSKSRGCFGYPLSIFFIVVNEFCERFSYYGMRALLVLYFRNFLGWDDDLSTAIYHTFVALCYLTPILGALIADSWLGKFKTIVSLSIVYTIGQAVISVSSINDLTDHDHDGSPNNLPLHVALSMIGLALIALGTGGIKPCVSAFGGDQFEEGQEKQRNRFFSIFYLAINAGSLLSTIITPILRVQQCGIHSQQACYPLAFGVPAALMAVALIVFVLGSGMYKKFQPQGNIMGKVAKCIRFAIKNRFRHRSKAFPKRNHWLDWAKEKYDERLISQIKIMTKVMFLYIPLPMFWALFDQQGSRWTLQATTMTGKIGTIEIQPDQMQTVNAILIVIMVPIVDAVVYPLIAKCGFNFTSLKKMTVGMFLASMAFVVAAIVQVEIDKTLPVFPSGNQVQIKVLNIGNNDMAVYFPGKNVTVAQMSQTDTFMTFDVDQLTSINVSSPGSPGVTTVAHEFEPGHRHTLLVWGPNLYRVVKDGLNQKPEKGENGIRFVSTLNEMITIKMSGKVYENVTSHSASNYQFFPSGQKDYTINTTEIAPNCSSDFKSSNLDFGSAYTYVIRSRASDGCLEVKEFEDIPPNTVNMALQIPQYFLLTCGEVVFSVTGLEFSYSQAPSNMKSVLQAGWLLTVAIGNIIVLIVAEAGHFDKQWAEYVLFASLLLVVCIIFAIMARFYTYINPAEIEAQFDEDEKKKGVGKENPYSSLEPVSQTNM
Method in brief: as §1, with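 “PEPT1” for “PEPT2”, “10–20000” for “1–10000”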

Ki [1]	Ki [2]	Structure (SMILES)
7900 µM	4400 µM	NCCCCCCCC(=O)O
28000 µM	> 50000 µM	N[C@@H](CC(=O)NCC(=O)O)C(=O)O
2200 µM	13000 µM	CNCC(=O)NCC(=O)O
96 µM	8000 µM	NCCCC[C@H](NC(=O)[C@@H](N)CCCCN)C(=O)O
6 µM	110 µM	CC(C)C[C@H](NC(=O)CN)C(=O)O
29 µM	61 µM	C[C@H](N)C(=O)Nc1ccc([N+](=O)[O-])cc1
150 µM	990 µM	N[C@@H](CC(=O)O)C(=O)N[C@@H](CC(=O)O)C(=O)O (H-Asp-Asp-OH)
46 µM	830 µM	N[C@@H](CC(=O)O)C(=O)NCC(=O)O (H-Asp-Gly-OH)
22 µM	270 µM	NCC(=O)N[C@@H](CC(N)=O)C(=O)O (H-Gly-Asn-OH)
60 µM	300 µM	NCC(=O)N[C@@H](CC(=O)O)C(=O)O (H-Gly-Asp-OH)
42 µM	860 µM	NCC(=O)NCC(=O)O (H-Gly-Gly-OH)
29 µM	610 µM	NCC(=O)NCC(=O)N[C@@H](Cc1ccccc1)C(=O)O (H-Gly-Gly-Phe-OH)
39 µM	1400 µM	NCC(=O)N[C@@H](Cc1c[nH]cn1)C(=O)O (H-Gly-His-OH)
8 µM	190 µM	CC(C)C[C@H](NC(=O)CN)C(=O)N[C@@H](Cc1ccc(O)cc1)C(=O)O (H-Gly-Leu-Tyr-OH)
210 µM	2200 µM	NCCCC[C@H](NC(=O)CN)C(=O)O (H-Gly-Lys-OH)
8 µM	170 µM	NCC(=O)N[C@@H](Cc1ccccc1)C(=O)O (H-Gly-Phe-OH)
7 µM	1400 µM	NCC(=O)N[C@@H](Cc1c[nH]c2ccccc12)C(=O)O (H-Gly-Trp-OH)
14 µM	210 µM	NCC(=O)N[C@@H](Cc1ccc(O)cc1)C(=O)O (H-Gly-Tyr-OH)
21 µM	910 µM	NCCCC[C@H](N)C(=O)NCC(=O)O (H-Lys-Gly-OH)
17 µM	150 µM	CSCC[C@H](N)C(=O)N[C@@H](C)C(=O)O (H-Met-Ala-OH)
7 µM	220 µM	N[C@@H](Cc1ccccc1)C(=O)NCC(=O)O (H-Phe-Gly-OH)
2000 µM	13000 µM	O=C(O)CNC(=O)[C@@H]1CCCN1 (H-Pro-Gly-OH)
10000 µM	24000 µM	CSCC[C@H](NC=O)C(=O)N[C@@H](C)C(=O)O (HELM PEPTIDE1{[O=C[*:2]].M.A}$$$$V2.0)
230 µM	2200 µM	NCC(=O)CCC(=O)O [AMINOLEVULINIC ACID]
66 µM	8000 µM	NCCC(=O)N[C@@H](Cc1cnc[nH]1)C(=O)O [CARNOSINE]
160 µM	1300 µM	NCC(=O)NCC(=O)NCC(=O)O [GLYCYLGLYCYLGLYCINE]
18 µM	1500 µM	CC(C)C[C@H](NC(=O)[C@@H](O)[C@H](N)Cc1ccccc1)C(=O)O [UBENIMEX]

From ChEMBL document CHEMBL2074359, “Structural requirements for determining the substrate affinity of peptide transporters PEPT1 and PEPT2” (Pflugers Arch, 2000)
